Results: the EternaBench riboswitch data

Tested on: MS2 coat protein
Experiment: apparent Kd, MS2 coat protein; higher = weaker binding; RNA-MaP array; FMN 200 µM where present
In short: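 Designs were transcribed by stalled E. coli RNA polymerase on Illumina sequencing-chip clusters. They were titrated with SNAP-549-labelled MS2 coat protein from 0.7 or 1.5 nM, doubling to 3 µM, without and then with constant ligand. Buffer: 100 mM Tris-HCl pH 7.5, 80 mM KCl, 4 mM MgCl2, BSA, DTT, yeast tRNA, Tween-20. Green signal was normalised to red-channel RNA signal and control-cluster median Fmax. Apparent Kd is the median of filtered per-cluster binding-curve fits.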

[1] = designed as: OFF switch for flavin mononucleotide, no ligand
[2] = ligand present: flavin mononucleotide, designed as: OFF switch for flavin mononucleotide
[3] = designed as: ON switch for flavin mononucleotide, no ligand
[4] = ligand present: flavin mononucleotide, designed as: ON switch for flavin mononucleotide

Sequence | apparent Kd [1] [nM] | apparent Kd [2] [nM] | apparent Kd [3] [nM] | apparent Kd [4] [nM]
AUCCAGCGAGGAUAUACAUAGAUUUUUUCGUUUUGUCUCGAACAUGAGGAUCACCCAUGUAGAAGGUGCUUCAC | 82.5 | 81 | – | –
CCAUAAAAGAUCCAAAAUUACAACAUGAGGAUCACCCAUGUGCAGGAUAUCGUGACAGUGAAGUACGAGAAGGGCAGACACUGC | 197 | 208 | – | –
ACACAUGAGGAUCACCCAUGUACGCGCUGACAGGAGGUCUCACAGGAUAUAUGUGGUGAUGCUACAUAGAAGGGUGAUACCGCG | – | – | 233 | 49.5
AACCUGAGGCUUUGCUUUAGGUGAACAUGAGGAUCACCCAUGUAGGAUAUGGUAGGCUUUGCUUACCAGAAGGACAUAUUAAUU | 39.3 | 86.1 | – | –
GUAGCAUACCGAGGAUAUUCAACCGGAAACGGAACAUGAGGAUCACCCAUGUGGCGAAAGCCUUGGGAGAAGGCGGAAUGCUAC | – | – | 77.5 | 20.6
AGUGAGGGAGGAUAUACGUUGGUAUCACUGCAUUCGUCGUCACAUGAGGAUCACCCAUGUAGAAGGCCCGAGAG | 28.8 | 79.1 | – | –
GCGAAGGGAGGAUAUCCGCGCGCGCACAUGAGGAUCACCCAUGUGCGCGCGCGCGCGCGCGGAGAAGGCCCGGUGC | 16.4 | 13.4 | – | –
CAGCUGAAUGUGAGGAUAUCUAGAGCUGCGGCUCUAGAGAAGGCACAUGAGGAUCACCCAUGUCUCAACAGCUG | 40.7 | 294 | – | –
CAUUAAUUCAUUAUAUUAAUUUUACAGGAUAUGUAACAUGAGGAUCACCCAUGUAUUCUAGGUUAACAGAAGGGUAUUACUUGU | 28.6 | 22.9 | – | –
UUGGCACAUGAGGAUCACCCAUGUUAGGAUAUUGUGGCAGAAACAGCUGGGAAACGCACGAGAAGGGACACAUA | 33.4 | 38.5 | – | –
GCUCUACAUGAGGAUCACCCAUGUUCGGACGCACGAGGAUAUGCAUGGGCGAAAGCUGGUGCAGAAGGCGUGGGAC | – | – | 209 | 33.4
UUUUAACAUGAGGAUCACCCAUGUGAGGAUAUCGAAAUUUAUAUUAAUAUUAAUAUUACGAGAAGGCACAUUUU | 77.8 | 101 | – | –
GCUGCAUAGGCAGGAUAUGCAAAAAACGAUGCAAAGCAUCGAAAAAAAACAUGAGGAUCACCCAUGUAGAAGGGCCUGUGCAGU | 22.6 | 20.8 | – | –
CCGGAAAUGAAGGAUAUAGGUGUCGAUAGACUCCUAGAAGGUCAUACAUGAGGAUCACCCAUGUGUCCUACCGG | 15.7 | 32.6 | – | –
AUCAGCUCGUCAGGAUAUACGUCACUGCGUCAGCAGUGUGUUAAGAUCACAUGAGGAUCACCCAUGUAGAAGGGACGAGCUGAU | 6.7 | 27.9 | – | –
UUAUUAUGUGUAGGAUAUGCAUAUUAUUAUUAUGCAGAAGGACAUGAGGAUCACCCAUGUAUAUUAUUAAUAUAUAUUAUAUAU | 13.9 | 15.7 | – | –
UUACUCAUGUAAGGAUAUGUAGCCGUUUCGGCUGCAGAAGGUACUAUAAUACAUGAGGAUCACCCAUGUCUAUAAAAUAAAGAC | – | – | 34.6 | 25.6
AUCAGCUCUUCAGGAUAUACGUCACUGCGUCAGCAGUGUGGUAAGAUCACAUGAGGAUCACCCAUGUAGAAGGGACGAGCUGAU | 12.2 | 173 | – | –
ACCGGUGUAGGAUAUAUCUGGGAUGAAGAUGAUCCUGCUAAACAUGAGGAUCACCCAUGUAGAAGGAUGCCUGG | 83.6 | 178 | – | –

Sequence | apparent Kd [1] [nM] | apparent Kd [2] [nM] | apparent Kd [3] [nM] | apparent Kd [4] [nM]
GGAUGACAAAGUCAUCCAAUACGAACAUGAGGAUCACCCAUGUAGGAUAUGCUACUCAAAGAGUAGCAGAAGGACAUGUGCCUU | 33.8 | 252 | – | –
CGUUGGUCAGGAUAUGGUGGGCUGGUGAGAGGGCCGGGUGGCUAGAAGGGACAUGAGGAUCACCCAUGUACGGC | 40.4 | 28.2 | – | –
UCACGGGACUGAGGAUAUACAUGAACUAUUUUUGUAGAAGGCAGAAUGUUAGAUUAUACACUAAACAUGAGGAUCACCCAUGUU | 19.1 | 16.1 | – | –
GCUGCGUAUGCAGGAUAUACAUGAGGAUCACCCAUGUAACUCGAACUCUAAGCGGGUGCGCGCAUGUAGAAGGGCAGGCGAGCC | 35.5 | 51.2 | – | –
GCGUCACAAUUAGAACCAAUACGAACAUGAGGAUCACCCAUGUAGGAUAUGCUAGAAGUUGAGUUGCAGAAGGACAUAUAACGC | 12 | 10.9 | – | –
AUUUAGUGCGAGAAGGCGUGGUCACAUGAGGAUCACCCAUGUCAGUACACGAGGAUAUCGAUUCACUGUGUUAAUACAAGUGAC | – | – | 77.9 | 6.68
CGCUGCCACGCAGGAUAUGCAUUGGAUUCCAAUGCAGAAGGGCGAUUACAUGAGGAUCACCCAUGUGUCGGCAGUGAAGAAGAG | – | – | 590 | 44.8
CUCCUGUGAUUAGGAUAUGUGCGCACUGUGCUAGCAGAAGGGAUCACAUGAGGAUCACCCAUGUGAGUAGCUCACUGUAAAGGG | 111 | 107 | – | –
GGCUCAUUUACAUUAAUGUGCAGACAGGAUAUCCACCGCGGUUCCUACAUGAGGAUCACCCAUGUGGAGAAGGGUCGCUAAUGG | 29.1 | 72.2 | – | –
GACUGCUGAGGAUAUACAUGAGGAUCACCCAUGUGCUUCAGCUAGGAGACUAGCAUUGGUAGAAGGUAGUAGUC | 11.1 | 16.1 | – | –
CGGGCAAUGUCCGAGACAUGAGGAUCACCCAUGUUAGCAGCACAGGAUAUCAUGUUUUGUAAAGGUGAGAAGGGUGAUUGCAUC | – | – | 273 | 139
AAUCCACAUGAGGAUCACCCAUGUGAGGAUAUGAUACUAUGUACUUCGGUACAUAGUAUCAGAAGGCACAGGUC | 23.6 | 51.6 | – | –
UGGCUACAUGAGGAUCACCCAUGUCAGGAUAUGCCGUUAAAUUAACAUCAACAUACGGGUAGAAGGGACUGCGU | 28.8 | 29.5 | – | –
UUUAUGAAGCUUCGUCAAUACAGUUAGGAUAUGAGAGACAUGAGGAUCACCCAUGUGCAUGUUGAUUAGAAGGAACAACUAUCU | 17.6 | 15.1 | – | –
CCUCCACAUGAGGAUCACCCAUGUCACACUCCGUCAGGAUAUAGCCUGCAUCCGCUGUGGCUAGAAGGGACUGCUG | – | – | 332 | 303
GGAUAGGACAGAGGAUAUACGUGCUAGAGAUACUAGCGAAAUUUCCUCACAUGAGGAUCACCCAUGUAGAAGGCUGUCCUAUCG | 28.1 | 892 | – | –
UAUAAAACAUAGGAUAUCGAAAUUAUCAUUUAACGAGAAGGAUGAACAUGAGGAUCACCCAUGUGGUAUCAUGG | 392 | 518 | – | –
AUUUUGUCAGGAUAUGAGUAGUAGGACGAAAGUGUUAUUAUUUAGAAGGGACAUGAGGAUCACCCAUGUUUUCC | 12.7 | 16.7 | – | –
GGGCCCGGAGGAUAUACAUGAGGAUCACCCAUGUGCCGGGCCCAACGGGCCCGGCUGUGUAGAAGGCCGGGCCC | 13.3 | 12.5 | – | –

Sequence | apparent Kd [1] [nM] | apparent Kd [2] [nM] | apparent Kd [3] [nM] | apparent Kd [4] [nM]
GUAGCAUACCGAGGAUAUUCAGGGCAUAAAUAAACAUGAGGAUCACCCAUGUGGCGAAAGCCUAGGGAGAAGGCGGAAUGCUAC | – | – | 18.5 | 15.3
GUCCUACAUGAGGAUCACCCAUGUAAGGAUAUGCUAGCGGUCGGAAGACUGACUGCUAGCAGAAGGUACAUGAU | 15 | 24.5 | – | –
AGUAACAGAGGAUAUACUAUUUUAUGUAUUUAUUAUUUUAAACAUGAGGAUCACCCAUGUAGAAGGCUGAAUGA | 24.7 | 22.8 | – | –
CAUACACAUGAGGAUCACCCAUGUGAGGAUAUGCGUACGUAAUCCGUAGGAGACGUGCGCAGAAGGCGCGAGGU | 56.6 | 44 | – | –
CUUAGGUGUACAUGAGGAUCACCCAUGUCCCUGGUCAUUAGACAGGAUAUAUGGGCGGUCGCUGCAUAGAAGGGUUAAAUGGGA | – | – | 764 | 591
CGGUACACAGGAUAUAACGUCUGCAACAUGAGGAUCACCCAUGUUGUCCAAACGUUGCGGUUAGAAGGGUGGGCGC | 30.7 | 70.8 | – | –
GUGGUGCAUAUACGUGGAUGUACAUGAGGAUCACCCAUGUGAGAGGAUAUGCGGAUACUAGCUCAGCAGAAGGCUUACAAAUGA | 15.2 | 45.8 | – | –
AUCAGUACGUGAGGAUAUGCGUUACUGCGAAAGCAGUACGGUAAGAUCACAUGAGGAUCACCCAUGUAGAAGGCACGAACUGAU | 18.9 | 37.5 | – | –
UGGAGGUCAGGAUAUGCAUGGCGGGACUUGCGUCGUGGCGUGCAGAAGGGACAUGAGGAUCACCCAUGUGGAGG | 124 | 121 | – | –
AAUUGAAACGUAGGAUAUCGCACAAAUCUAAAACGAGAAGGACGUACAUGAGGAUCACCCAUGUUAAAUGGUGUAGAUUAGAUG | 543 | 636 | – | –
UGUUAAUAUCGAGGAUAUGUCUAGACACAUGAGGAUCACCCAUGUAUGUGUAUAGAAGGCGAUAUUAACAGCAUGUUACAUGCC | – | – | 37.1 | 17.7
UGGUACUAGGGAGGAUAUGGGAAGAUACAUGAGGAUCACCCAUGUUUAAGAAUGCCGAGAGGCAACUAGAAGGCCCUGGUACCU | – | – | 459 | 17.9
AAUAACAGAGGAUAUACUAUUUUAUGUAUUUAUUAUUUUAAACAUGAGGAUCACCCAUGUAGAAGGCUGAAUAA | 19.8 | 20.7 | – | –
AGUUACAUACUCAACAUGAGGAUCACCCAUGUACUCUCUUGUAAGGAUAUACAUUCGUAUUGAUAGUAGAAGGUACUAAUUAUG | – | – | 50.9 | 51.5
UCCGAACAUGAGGAUCACCCAUGUGAGGAUAUAGACGUGAAUUAAACACGUAACAAAACUAGAAGGCACUGGGC | 14.7 | 13.2 | – | –
CCGGAAAUGAAGGAUAUAGGAGUCGAUAGACUCCUAGAAGGUCAUACAUGAGGAUCACCCAUGUGUCCUACCGG | 15.8 | 34.9 | – | –
AUAUUGUGAGGAUAUGAACUUAGUAUCGAAACAUACUAAGUUCAGAAGGCACAUGAGGAUCACCCAUGUUUCUC | 68.6 | 430 | – | –
AGCUGUGGCCGAGGAUAUCUAAAACUCAAAACCGAAAUAUAAUCGGACAUGAGGAUCACCCAUGUAGAGAAGGCGGUCUCAGCA | 78.8 | 157 | – | –
